{"source": "ChEMBL document CHEMBL1147176", "about": "“Synthesis of S-dialkylarsino-3-mercapto-1,2-propanediols and evaluation of their anticancer activity” (2007)", "assay_type_in_all_cases": "functional", "key": {"[1]": {"tested_on": "SW-620", "assay": "Anticancer activity against human SW620 cells assessed as growth inhibition", "in_short": "(§1)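 NCI in vitro disease-oriented human tumor cell screen, about 60 lines. Growth inhibition read as pGI50, the -log of the molar concentration inhibiting 50% net cell growth. A mean graph midpoint is the arithmetic mean over all tested lines. Where the effect was not reached within the concentration interval, the highest tested concentration was used.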"}, "[2]": {"tested_on": "IGROV-1", "assay": "Anticancer activity against human IGROV1 cells assessed as growth inhibition", "in_short": "as §1"}, "[3]": {"tested_on": "CAKI-1", "assay": "Anticancer activity against human CAKI1 cells assessed as growth inhibition", "in_short": "as §1"}, "[4]": {"tested_on": "CCRF-CEM", "assay": "Anticancer activity against human CCRF-CEM cells assessed as growth inhibition", "in_short": "as §1"}, "[5]": {"tested_on": "HL-60", "assay": "Anticancer activity against human HL60(TB) cells assessed as growth inhibition", "in_short": "as §1"}, "[6]": {"tested_on": "K562", "assay": "Anticancer activity against human K562 cells assessed as growth inhibition", "in_short": "as §1"}, "[7]": {"tested_on": "MOLT-4", "assay": "Anticancer activity against human MOLT4 cells assessed as growth inhibition", "in_short": "as §1"}, "[8]": {"tested_on": "RPMI-8226", "assay": "Anticancer activity against human RPMI8226 cells assessed as growth inhibition", "in_short": "as §1"}, "[9]": {"tested_on": "SR", "assay": "Anticancer activity against human SR cells assessed as growth inhibition", "in_short": "as §1"}, "[10]": {"tested_on": "A549", "assay": "Anticancer activity against human A549/ATCC cells assessed as growth inhibition", "in_short": "as §1"}, "[11]": {"tested_on": "EKVX", "assay": "Anticancer activity against human EKVX cells assessed as growth inhibition", "in_short": "as §1"}, "[12]": {"tested_on": "HOP-62", "assay": "Anticancer activity against human HOP62 cells assessed as growth inhibition", "in_short": "as §1"}, "[13]": {"tested_on": "HOP-92", "assay": "Anticancer activity against human HOP92 cells assessed as growth inhibition", "in_short": "as §1"}, "[14]": {"tested_on": "NCI-H226", "assay": "Anticancer activity against human NCI-H226 cells assessed as growth inhibition", "in_short": "as §1"}, "[15]": {"tested_on": "NCI-H23", "assay": "Anticancer activity against human NCI-H23 cells assessed as growth inhibition", "in_short": "as §1"}, "[16]": {"tested_on": "NCI-H322M", "assay": "Anticancer activity against human NCI-H322M cells assessed as growth inhibition", "in_short": "as §1"}, "[17]": {"tested_on": "NCI-H460", "assay": "Anticancer activity against human NCI-H460 cells assessed as growth inhibition", "in_short": "as §1"}, "[18]": {"tested_on": "NCI-H522", "assay": "Anticancer activity against human NCI-H522 cells assessed as growth inhibition", "in_short": "as §1"}, "[19]": {"tested_on": "COLO 205", "assay": "Anticancer activity against human COLO 205 cells assessed as growth inhibition", "in_short": "as §1"}, "[20]": {"tested_on": "HCC 2998", "assay": "Anticancer activity against human HCC2998 cells assessed as growth inhibition", "in_short": "as §1"}, "[21]": {"tested_on": "HCT-116", "assay": "Anticancer activity against human HCT116 cells assessed as growth inhibition", "in_short": "as §1"}, "[22]": {"tested_on": "HCT-15", "assay": "Anticancer activity against human HCT15 cells assessed as growth inhibition", "in_short": "as §1"}, "[23]": {"tested_on": "HT-29", "assay": "Anticancer activity against human HT29 cells assessed as growth inhibition", "in_short": "as §1"}, "[24]": {"tested_on": "KM12", "assay": "Anticancer activity against human KM12 cells assessed as growth inhibition", "in_short": "as §1"}, "[25]": {"tested_on": "SF-268", "assay": "Anticancer activity against human SF268 cells assessed as growth inhibition", "in_short": "as §1"}, "[26]": {"tested_on": "SF-295", "assay": "Anticancer activity against human SF295 cells assessed as growth inhibition", "in_short": "as §1"}, "[27]": {"conditions": "read-out: Log LC50 (the source's name) (converted)"}}, "data": [{"smiles": "C[As](C)SCC(COC(=O)C(Cl)c1ccccc1)OC(=O)C(Cl)c1ccccc1", "note": "(stereo unspecified)", "values": [{"measurement": "GI50", "setting": "[1]", "result": 617, "unit": "nM"}, {"measurement": "CC50", "setting": "[1]; [27]", "result": "> 100", "unit": "µM"}, {"measurement": "GI50", "setting": "[2]", "result": 4.47, "unit": "µM"}, {"measurement": "CC50", "setting": "[2]; [27]", "result": "> 100", "unit": "µM"}, {"measurement": "GI50", "setting": "[3]", "result": 347, "unit": "nM"}, {"measurement": "CC50", "setting": "[3]; [27]", "result": 30.2, "unit": "µM"}, {"measurement": "GI50", "setting": "[4]", "result": 302, "unit": "nM"}, {"measurement": "CC50", "setting": "[4]; [27]", "result": 32.4, "unit": "µM"}, {"measurement": "GI50", "setting": "[5]", "result": 162, "unit": "nM"}, {"measurement": "CC50", "setting": "[5]; [27]", "result": 8.51, "unit": "µM"}, {"measurement": "GI50", "setting": "[6]", "result": 37.1, "unit": "nM"}, {"measurement": "CC50", "setting": "[6]; [27]", "result": 5.37, "unit": "µM"}, {"measurement": "GI50", "setting": "[7]", "result": 347, "unit": "nM"}, {"measurement": "CC50", "setting": "[7]; [27]", "result": "> 100", "unit": "µM"}, {"measurement": "GI50", "setting": "[8]", "result": 316, "unit": "nM"}, {"measurement": "CC50", "setting": "[8]; [27]", "result": "> 100", "unit": "µM"}, {"measurement": "GI50", "setting": "[9]", "result": 1410, "unit": "nM"}, {"measurement": "CC50", "setting": "[9]; [27]", "result": "> 100", "unit": "µM"}, {"measurement": "GI50", "setting": "[10]", "result": 3.72, "unit": "µM"}, {"measurement": "CC50", "setting": "[10]; [27]", "result": "> 100", "unit": "µM"}, {"measurement": "GI50", "setting": "[11]", "result": 10.5, "unit": "µM"}, {"measurement": "CC50", "setting": "[11]; [27]", "result": "> 100", "unit": "µM"}, {"measurement": "GI50", "setting": "[12]", "result": 4.37, "unit": "µM"}, {"measurement": "CC50", "setting": "[12]; [27]", "result": 40.7, "unit": "µM"}, {"measurement": "GI50", "setting": "[13]", "result": 162, "unit": "nM"}, {"measurement": "CC50", "setting": "[13]; [27]", "result": 40.7, "unit": "µM"}, {"measurement": "GI50", "setting": "[14]", "result": 26.9, "unit": "µM"}, {"measurement": "CC50", "setting": "[14]; [27]", "result": 67.6, "unit": "µM"}, {"measurement": "GI50", "setting": "[15]", "result": 741, "unit": "nM"}, {"measurement": "CC50", "setting": "[15]; [27]", "result": 22.9, "unit": "µM"}, {"measurement": "GI50", "setting": "[16]", "result": 1660, "unit": "nM"}, {"measurement": "CC50", "setting": "[16]; [27]", "result": 32.4, "unit": "µM"}, {"measurement": "GI50", "setting": "[17]", "result": 5.75, "unit": "µM"}, {"measurement": "CC50", "setting": "[17]; [27]", "result": 79.4, "unit": "µM"}, {"measurement": "GI50", "setting": "[18]", "result": 457, "unit": "nM"}, {"measurement": "CC50", "setting": "[18]; [27]", "result": "> 100", "unit": "µM"}, {"measurement": "GI50", "setting": "[19]", "result": 363, "unit": "nM"}, {"measurement": "CC50", "setting": "[19]; [27]", "result": "> 100", "unit": "µM"}, {"measurement": "GI50", "setting": "[20]", "result": 1550, "unit": "nM"}, {"measurement": "CC50", "setting": "[20]; [27]", "result": 8.13, "unit": "µM"}, {"measurement": "GI50", "setting": "[21]", "result": 407, "unit": "nM"}, {"measurement": "CC50", "setting": "[21]; [27]", "result": 4.9, "unit": "µM"}, {"measurement": "GI50", "setting": "[22]", "result": 380, "unit": "nM"}, {"measurement": "CC50", "setting": "[22]; [27]", "result": "> 100", "unit": "µM"}, {"measurement": "GI50", "setting": "[23]", "result": 813, "unit": "nM"}, {"measurement": "CC50", "setting": "[23]; [27]", "result": "> 100", "unit": "µM"}, {"measurement": "GI50", "setting": "[24]", "result": 1200, "unit": "nM"}, {"measurement": "CC50", "setting": "[24]; [27]", "result": 30.9, "unit": "µM"}, {"measurement": "GI50", "setting": "[25]", "result": 3.16, "unit": "µM"}, {"measurement": "CC50", "setting": "[25]; [27]", "result": 56.2, "unit": "µM"}, {"measurement": "GI50", "setting": "[26]", "result": 3.63, "unit": "µM"}]}]}
